# A selection: hits, their analogues and other compounds. The true share with any hit is near 4.2%.
# AI-2 QS modul – modulators of Vibrio harveyi AI-2 quorum sensing system | Vibrio harveyi JMH597 AI-2 luminescence/OD600 ratio, 9 h; hits give low values; strain lacks LuxN and CqsS sensors; 0 = neutral-control median | activity change, % at 7.5 µM | hit rate 0.4% among 300,000 | AID 2094; in the data active means activity change below about -75%, passing the limit was not always enough; inconclusive means no clear call, values can overlap the other calls;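 further: luminescence divided by OD600 gain over 9 h not by final OD600 alone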
# Cl transport mod – modulators of human KCC2 chloride dependent transport. B-score of Tl+ flux slope (higher = more flux/activation; lower = inhibition) at 10 µM. KCC2 cells, thallium flux FluoZin-2 fluorescence. hit rate 2.2% among 190,000. Q9H2X9;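 active means thallium flux slope and its plate-corrected score both differing from the plate sample mean at a set confidence after two filtering rounds, in either direction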;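 further: slope of fluorescence scaled to starting intensity during 10 to 20 s after thallium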
# Target sequence (Q9H2X9 whole entry, looked up): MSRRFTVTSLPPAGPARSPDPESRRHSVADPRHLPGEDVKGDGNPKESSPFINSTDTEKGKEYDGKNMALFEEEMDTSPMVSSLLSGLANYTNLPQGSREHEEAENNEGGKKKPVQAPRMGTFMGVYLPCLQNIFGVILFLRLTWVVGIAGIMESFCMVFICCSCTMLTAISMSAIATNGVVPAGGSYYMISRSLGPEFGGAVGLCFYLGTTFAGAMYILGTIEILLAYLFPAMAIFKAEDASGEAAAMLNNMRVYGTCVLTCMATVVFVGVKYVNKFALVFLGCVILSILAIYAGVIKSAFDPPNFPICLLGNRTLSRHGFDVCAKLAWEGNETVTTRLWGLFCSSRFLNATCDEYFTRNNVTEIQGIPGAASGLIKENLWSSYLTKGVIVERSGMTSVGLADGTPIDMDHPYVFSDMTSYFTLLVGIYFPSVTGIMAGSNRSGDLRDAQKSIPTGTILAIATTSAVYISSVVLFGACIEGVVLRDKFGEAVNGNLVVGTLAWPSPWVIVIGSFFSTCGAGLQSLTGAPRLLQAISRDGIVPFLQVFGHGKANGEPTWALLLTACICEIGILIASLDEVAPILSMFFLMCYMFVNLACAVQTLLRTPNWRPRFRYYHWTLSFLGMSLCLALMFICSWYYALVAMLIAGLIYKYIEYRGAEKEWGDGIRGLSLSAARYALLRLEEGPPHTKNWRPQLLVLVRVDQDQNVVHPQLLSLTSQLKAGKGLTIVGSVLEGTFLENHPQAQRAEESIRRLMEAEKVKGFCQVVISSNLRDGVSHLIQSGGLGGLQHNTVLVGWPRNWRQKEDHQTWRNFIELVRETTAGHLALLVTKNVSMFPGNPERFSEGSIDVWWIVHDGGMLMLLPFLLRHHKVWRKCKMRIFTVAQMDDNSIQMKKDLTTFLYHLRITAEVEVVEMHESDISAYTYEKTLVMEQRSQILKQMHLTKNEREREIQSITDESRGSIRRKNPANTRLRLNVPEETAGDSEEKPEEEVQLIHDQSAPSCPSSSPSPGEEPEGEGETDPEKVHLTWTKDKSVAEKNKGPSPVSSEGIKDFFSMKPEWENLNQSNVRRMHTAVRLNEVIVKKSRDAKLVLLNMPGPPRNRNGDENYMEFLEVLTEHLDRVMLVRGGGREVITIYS
# KCNQ1 act – human KCNQ1 channel potentiation or activation | P51787 | CHO-K1 KCNQ1, thallium flux FluxOR fluorescence; hits give high values | B-score at 10 µM | hit rate 0.35% among 310,000 | AID 2648;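 active means fluorescence ratio B-score, a plate-corrected score, at least three library SD, with initial intensity B-score within 5 SD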
#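 Doses: Single concentration per compound, DMSO matched to controls | Test system: KCNQ1-transfected CHO-K1 cells | Timing: 90 min dye loading and 20 min compound exposure, both at room temperature | Measured by: Kinetic FluxOR thallium fluorescence, 10-s 1-Hz baseline, 110-s post-stimulus read | Medium: Assay buffer with matched DMSO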
# SUMO Mot1 rescue – SUMOylation pathway inhibition by Mot1-301 growth rescue | hit rate 1% among 320,000 | S. cerevisiae Mot1-301 growth rescue, ATP luminescence, 38.5C; percent above DMSO median, 100 means doubled | growth rescue, % at 18.8 µM;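 active means every valid replicate shows activation above 250% relative to neutral control wells; inactive means the rest, any valid replicate at or below 250%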
# KCNQ1 block – blocks the human KCNQ1 potassium channel; CHO-K1 KCNQ1, FluxOR thallium flux fluorescence; hits give high values; AID 2642; hit rate 1.3% among 310,000; P51787; B-score at 10 µM;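 active means compounds whose thallium flux B-score, printed positive for inhibition, exceeds three library SD while starting fluorescence stays within three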;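 further: channel opened by potassium depolarization with thallium stimulus after 20 min compound exposure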
# hERG protect – hERG (human) protection from proarrhythmic block; Q12809; CHO-hERG, FluxOR thallium flux, dofetilide IC70 present; activation (rescue from dofetilide block), less the hit threshold, % at 10 µM; hit rate 0.51% among 310,000;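 active means activation above the mean of controls blocked by dofetilide plus 5 SD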;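 further: thallium influx through hERG after potassium depolarization seen as dye fluorescence rise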
# KCC2 secondary – confirmation of human KCC2 transport modulators. shares compounds with Cl transport mod. HEK293-KCC2, thallium flux, FluoZin2 fluorescence; hits give high values. normalised thallium flux (F/F0 slope) at 10 µM. hit rate 15% among 3,700;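 active means thallium flux slope above the same plate's solvent-only control mean plus 3 SD; inconclusive means the two replicate wells disagree; inactive means no significant difference from solvent-only control wells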
# KCC2 bumet counter – thallium flux despite bumetanide block in KCC2 cells, secondary assay 3 | shares compounds with Cl transport mod | HEK293-KCC2 + bumetanide/ouabain, thallium flux FluoZin2; hits give high values | normalized thallium flux at 10 µM | hit rate 49% among 3,700;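 active means thallium entry rate above the same plate's blocked-transporter control wells by more than 3 SD; inconclusive means the two repeat wells disagree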;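 further: raw slope of fluorescence over initial fluorescence between 10 and 20 s after thallium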
# KCC2 secondary2 – KCC2 (human) modulation, second secondary assay; shares compounds with Cl transport mod; HEK293-KCC2, thallium flux FluoZin2 fluorescence; actives lie on both sides; F/F0 rise rate, 10–20 s post-thallium; normalized thallium flux at 10 µM; hit rate 23% among 3,700;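 active means thallium flux slope more than 3 SD above or below the plate's solvent-only control mean, mostly below; inconclusive means the two repeat wells disagreed; inactive means no significant shift from solvent-only controls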
# HEK293 Tl flux – counter-screen for KCC2 modulators: effect in parental HEK293 cells; thallium flux FluoZin2, ouabain; baseline-ratio fluorescence slope, 10–20 s after thallium; hit rate 46% among 3,700; thallium flux rate (normalised fluorescence) at 10 µM; shares compounds with Cl transport mod;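 active means thallium flux rate significantly above the same plate's solvent-only control wells, beyond their mean plus 3 SD; inconclusive means the two replicate wells gave conflicting results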
# KCC2 retest ouab – KCC2 (human) modulation, ouabain retest | shares compounds with Cl transport mod | HEK293-KCC2, thallium flux FluoZin2 fluorescence; bidirectional: low = inhibitor, high = activator | raw Tl+ flux slope (below DMSO = inhibition, above = activation) at 10 µM | hit rate 48% among 3,700;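 active means thallium flux slope beyond 3 SD from same-plate DMSO control mean in most replicates, usually higher, sometimes lower; inconclusive means repeat tests gave conflicting results; inactive means no significant difference from controls in most replicates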;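 further: slope of initial-normalized fluorescence between seconds 10 and 20 after thallium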
# HEK293 Tl flux2 – parental HEK flux effect, counter-screen 2 | shares compounds with Cl transport mod | HEK293 parental, thallium flux FluoZin-2 fluorescence slope | thallium flux slope at 10 µM | hit rate 33% among 3,700 | AID 1718;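 active means thallium flux slope above the same plate's solvent-control mean plus 3 SD in both duplicate wells; inconclusive means duplicate wells that disagreed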;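 further: run without ouabain in cells lacking the KCC2 cotransporter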
# Numbers stand for hits; . = inactive; ? = inconclusive; / = no result given.
SMILES,AI-2 QS modul,Cl transport mod,KCNQ1 act,SUMO Mot1 rescue,KCNQ1 block,hERG protect,KCC2 secondary,KCC2 bumet counter,KCC2 secondary2,HEK293 Tl flux,KCC2 retest ouab,HEK293 Tl flux2
O=c1cc(-c2ccccc2)nc(SCc2ccc(F)cc2)[nH]1,.,3.9,.,.,.,.,.,.,.,.,.,.
Cc1ccc(CSCCNC(=O)c2ccc(N(C)S(=O)(=O)c3ccccc3)cc2)cc1,.,/,.,.,.,.,/,/,/,/,/,/
CCCn1nc(C(=O)Oc2ccc3c(C)cc(=O)oc3c2)c2ccccc2c1=O,.,.,.,.,.,.,/,/,/,/,/,/
CCC(C(=O)NCCc1ccccc1OC)n1nc(C)c2c(C)n(-c3ccccc3)nc2c1=O (configuration not stated),.,/,.,.,.,.,/,/,/,/,/,/
O=C(CN1C(=O)c2ccccc2C1=O)Nc1ccc(N2CCOCC2)cc1,.,.,.,.,.,.,/,/,/,/,/,/
CN(c1ccccc1)S(=O)(=O)c1ccc(Cl)c(C(=O)Nc2ccc(N3CCOCC3)cc2)c1,.,-2.7,.,/,.,.,.,.,.,.,.,.
CC(C)c1nnc(NC(=O)c2c(O)c3cccc4c3n(c2=O)CCC4)s1,.,/,.,.,.,.,.,0.009,.,.,0.017,.
COc1ccc(C(C(=O)NCc2ccccc2)N(Cc2ccco2)C(=O)c2snc(C(N)=O)c2N)cc1 (configuration not stated),.,/,.,.,.,.,/,/,/,/,/,/
CCC(=O)N(C)/C=C1\Sc2ccccc2C1=O,.,.,.,.,.,.,/,/,/,/,/,/
N#Cc1nc(Cc2cccc3ccccc23)oc1N1CCOCC1,/,-6,.,.,.,.,.,.,0.022,.,0.012,.
CN(C(=S)NC(=O)/C=C/c1ccc(F)cc1)C1CCCCC1,.,12,.,.,.,.,.,0.072,.,0.019,?,0.014
O=C(NC(=S)Nc1ccc(CN2CCCCC2)cc1)c1cc2ccccc2o1,.,13,.,.,.,.,.,0.017,0.05,0.031,0.033,0.032
C[C@@H]1CN([C@@H](C)CO)C(=O)c2cc(NC(=O)C3CC3)ccc2O[C@@H]1CN(C)C(=O)NC1CCCCC1,/,/,/,.,/,/,/,/,/,/,/,/
COc1ccc(S(=O)(=O)N(CCc2ccccc2)CC(=O)O)cc1Cl,.,-3.77,.,.,.,.,.,?,0.0268,.,0.0168,.
O=C(NNC1=Nc2ccccc2SC1)c1ccc(Cl)cc1,.,5.55,.,.,.,.,.,0.0112,.,0.00967,.,?
O=[N+]([O-])c1cc(/C=N/n2c(-c3cccnc3)n[nH]c2=S)ccc1Cl,.,8.07,.,.,.,.,.,0.0766,.,?,?,?
CCC(=O)N1CCN(c2ccc(NC(=O)COc3ccccc3Cl)cc2)CC1,.,/,.,.,.,.,/,/,/,/,/,/
O=c1/c(=C/c2ccc(O)c([N+](=O)[O-])c2)sc2nc3ccccc3n12,/,-3.7,/,/,/,/,.,.,.,.,.,.
CC1OC(OC2C(OC3C(O[C@H]4CC[C@]5(C)C6C=C[C@]78OC[C@@]9(CC[C@@H](C)[C@H](C)C97)[C@H](O)C[C@@]8(C)[C@]6(C)CC[C@H]5C4(C)C)OC(C)C(O)C3O)OC(CO)C(O)C2O)C(O)C(O)C1O (some centres not stated),.,27.5,.,/,.,.,?,0.0251,.,0.0426,?,.
O=C(Cn1nnc(-c2ccccc2)n1)N1CCCCC1,.,/,.,.,.,.,/,/,/,/,/,/
COC(=O)c1cccc(NC(=O)NC(=O)c2ccc(Cl)cc2)c1,.,.,.,.,.,.,/,/,/,/,/,/
Cc1ccc(NC(=S)NC(NC(=O)c2ccco2)C(Cl)(Cl)Cl)cc1 (configuration not stated),.,8.2,.,.,.,.,.,.,.,.,.,.
CCCCOC(=O)C(NC(=O)c1ccccc1)=C(C)C,.,.,.,.,.,.,/,/,/,/,/,/
CCOC(=O)c1[nH]c(C=O)c(C(=O)OCC)c1C,.,25.8,13,.,.,4.9,.,0.0506,0.0403,0.0288,0.0437,0.0306
Cc1c(Cl)c([N+](=O)[O-])nn1CCCC(=O)N1CCN(c2ccccc2)CC1,.,-2.7,.,.,.,.,.,?,.,.,.,?
SMILES,AI-2 QS modul,Cl transport mod,KCNQ1 act,SUMO Mot1 rescue,KCNQ1 block,hERG protect,KCC2 secondary,KCC2 bumet counter,KCC2 secondary2,HEK293 Tl flux,KCC2 retest ouab,HEK293 Tl flux2
CN1C(=O)/C(=C/c2ccccc2OCc2ccccc2)NC1=S,.,9.7,.,.,.,.,.,0.013,.,0.0098,?,.
O=C(NC(=S)Nc1nc(-c2cccc([N+](=O)[O-])c2)cs1)c1cc(Cl)ccc1Cl,.,6.07,.,.,.,.,.,0.0106,.,0.00881,0.027,0.0104
CCCCC(=O)Nc1ccc(C(=O)NNC(=S)NC(=O)c2ccco2)cc1,.,7.2,.,.,.,.,.,0.031,.,?,0.03,?
c1ccc(N2CCN(c3ccccc3)C2c2cccs2)cc1,.,-5.5,.,.,.,.,.,.,.,.,.,.
Cc1cccc(N(CC(=O)N2CCN(c3ccc(F)cc3)CC2)S(C)(=O)=O)c1C,.,.,.,.,.,.,/,/,/,/,/,/
CC(=O)Nc1ccc(S(=O)(=O)Nc2cccc(-c3nc4ccccc4o3)c2)cc1,.,/,.,.,.,.,.,?,.,.,.,.
CC1=CN2C(=N)/C(=C/c3ccc(Sc4ccc(C)cc4)o3)C(=O)N=C2S1,.,16,.,.,.,.,.,0.03,?,0.042,0.032,0.021
O=C(NCc1cccs1)c1cc(S(=O)(=O)N2CCCCC2)ccc1Cl,.,.,.,.,.,.,/,/,/,/,/,/

# Bioassay records (PubChem BioAssay)
